A selection: hits, their analogues and other compounds. The true share with any hit is near 1.8%.
NR2E3 ag-1: activates human NR2E3 receptor. Q9Y5X4. CHO-S Gal4-NCOR/VP16-NR2E3 two-hybrid, luciferase. inhibition of corepressor binding, % at 3.98 µM. 0.35% of 360,000 active. AID 602229;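 active means inhibition above the mean of all tested compounds plus 3 SD, cut at about 70% in these data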;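 further: 0% = DMSO with NR2E3 transfected cells and 100% = cells lacking NR2E3 construct; higher means lower luciferase signal from less NR2E3 corepressor binding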
NR1D1 modulator: modulates human Rev-erb alpha binding to DNA; 0.79% of 370,000 active; activity, % at 10 µM; Rev-erbα–FITC-DNA binding, fluorescence polarization, 90 min;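 active means activity above about 14%, limit read from the data; passing the limit was not always enough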;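 further: 0% = DMSO wells with 35 nM protein and 100% = DMSO wells with 750 nM protein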
Target sequence (P20393 whole entry, looked up): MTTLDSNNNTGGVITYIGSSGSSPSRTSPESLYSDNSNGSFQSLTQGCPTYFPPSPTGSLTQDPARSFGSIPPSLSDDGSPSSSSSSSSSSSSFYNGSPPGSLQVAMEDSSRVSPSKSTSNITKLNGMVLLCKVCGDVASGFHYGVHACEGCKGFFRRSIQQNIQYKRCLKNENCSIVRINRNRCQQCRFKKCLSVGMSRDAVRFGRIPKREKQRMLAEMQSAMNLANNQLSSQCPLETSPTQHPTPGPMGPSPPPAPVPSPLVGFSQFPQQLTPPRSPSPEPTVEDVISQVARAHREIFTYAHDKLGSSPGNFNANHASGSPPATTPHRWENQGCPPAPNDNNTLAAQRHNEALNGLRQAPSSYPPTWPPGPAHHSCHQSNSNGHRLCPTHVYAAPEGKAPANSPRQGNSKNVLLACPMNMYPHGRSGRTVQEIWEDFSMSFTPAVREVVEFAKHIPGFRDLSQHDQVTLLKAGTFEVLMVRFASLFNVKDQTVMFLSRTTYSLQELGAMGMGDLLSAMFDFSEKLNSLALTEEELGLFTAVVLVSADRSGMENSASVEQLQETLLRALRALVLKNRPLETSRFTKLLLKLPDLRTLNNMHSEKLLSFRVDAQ
PG9 Ab binder: PG9 antibody binding by small molecule. AID 624416. TR-FRET gp120-PG9 antibody binding. 0.43% of 360,000 active. inhibition, % at 6.7 µM; in the data active means inhibition above about 8.5%
GalR3 antag: antagonists of human GalR3. 0.44% of 360,000 active. O60755. HEK293 GalR3-CNG cAMP membrane potential fluorescence; galR3 body fused to GalR1 C-terminus. AID 651719. inhibition, % at 3 µM;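 active means inhibition above the screen-wide average plus 3 SD, cut at about 13% in these data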;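 further: forskolin and galanin both at EC90 stimulate the cells; cAMP rise reported by CNG channel membrane potential dye signal; 0% = forskolin plus galanin with DMSO and 100% = forskolin alone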
NR2E3 ag-2: activates human photoreceptor nuclear receptor NR2E3; GST-NR2E3/biotin-RetCOR TR-FRET, 1536-well; inhibition of corepressor binding, % at 4.78 µM; AID 2300; 0.12% of 320,000 active;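 active means percent inhibition above the cutoff of mean plus 3 SD of all tested compounds, set per screening campaign, cut at about 20% in these data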;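 further: 0% = DMSO wells and 100% = biotin wells as full block of FRET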
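Material: NR2E3–RetCOR corepressor complex | Quantity: 1.35 nM GST-tagged NR2E3 final | Schedule: 5 h at 4 °C | Replication: Singlicate compound wells | Reagent: RetCOR corepressor, biotinylated, 7 nM | Controls: Biotin wells as high control, 0.6% DMSO wells as low control | Signal: TR-FRET, Eu(K)-anti-GST donor, streptavidin-D2 acceptor, ex 340, em 617/671 nm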
PG9 binder conf: confirmation of small molecules binding HIV-1 gp120 antibody PG9. shares compounds with PG9 Ab binder. TR-FRET PG9 antibody binding, biochemical. inhibition, % at 6.7 µM. 90% of 1,500 active; in the data active means inhibition above about 9%
PGV04 Ab binding: binds control antibody PGV04 in PG9 binder counter-screen; inhibition, % at 6.7 µM; shares compounds with PG9 Ab binder; AID 651604; 95% of 1,500 active; TR-FRET PGV04 antibody-gp120 binding, biochemical; in the data active means inhibition above about 9.5%
PG9 bind DR: small molecules binding HIV-1 gp120 antibody PG9 | TR-FRET PG9 antibody-gp120 binding inhibition | shares compounds with PG9 Ab binder | IC50, µM | 95 tested, under 10 active; in the data active means IC50 below about 10 µM
PGV04 binding DR: PGV04 binding, dose response counter-screen; shares compounds with PG9 Ab binder; TR-FRET binding to control antibody PGV04; IC50, µM; 20% of 95 active; AID 651937
PG126 binding DR: binds control antibody PG126 in PG9 counter-screen; shares compounds with PG9 Ab binder; 20% of 95 active; IC50, µM; TR-FRET binding to antibody PG126, counterscreen
* marks the source's active call; other numbers are inactive results; i = inactive; / = no result given. Unless noted, no stated cut-off is given here; in the data, active means IC50 below about 9 µM; inactive means the rest.

SMILES | NR2E3 ag-1 | NR1D1 modulator | PG9 Ab binder | GalR3 antag | NR2E3 ag-2 | PG9 binder conf | PGV04 Ab binding | others
CCCCn1c(NC(=O)c2ccc(Br)o2)c(S(=O)(=O)c2ccccc2)c2nc3ccccc3nc21 | 8 | -9 | 14* | -8 | 7 | 18* | 24*
O=C(Nc1ccccc1C(F)(F)F)OCCCN1CCC2(CCC(c3ccccc3)CC2)C1=O (centres undefined) | / | 7 | / | / | / | / | /
COC(=O)[C@]12C[C@H](CC(=O)NCC34CC5CC(CC(C5)C3)C4)C(=O)N(Cc3ccccc3)C1=C[C@H](C(C)(C)C)O[C@@H]2C | / | 9 | -1 | -4 | / | / | /
O=C(CCc1c[nH]c2ccccc12)Nc1ccc(Nc2cccnc2)cc1 | / | 3 | -1 | -5 | / | / | /
O=C(O)c1cnn(-c2nc(-c3ccc(Br)cc3)cs2)c1C(F)(F)F | -137 | 3 | 9.6* | -7 | 8 | 13* | 23*
COc1ccc2c(-c3ccccc3)cc3nnnn3c2c1 | -11 | 16 | 9.9* | -1 | 4 | 10* | 24*
COc1cc(/C=N/n2c(-c3cc(-c4ccccc4)n[nH]3)n[nH]c2=S)ccc1OCc1ccccc1 | / | -6 | / | / | / | / | /
COC(=O)c1sc(NC(=O)COc2ccccc2C)nc1C | -16 | 10 | 11* | -1 | -2 | 20* | 28*
CCOc1ccc(S(=O)(=O)Nc2nc3ccccc3nc2-n2ccc(=NC(=O)c3cccs3)cc2)cc1 | -14 | 9 | 20* | -3 | 5 | 31* | 73*
COc1ccc(C(=O)CSc2nc(N)nc(SC)c2C#N)cc1 | -4 | 8 | 21* | -4 | 3 | 23* | 28*
O=C(NC1CCCCN(Cc2ccc(Cl)cc2)C1=O)c1cc(-c2ccccc2)no1 (centres undefined) | / | 3 | / | / | / | / | /
Cc1ccc(C(=O)C2=C(O)C(=O)N(CC3CCCO3)C2c2ccccc2F)o1 (centres undefined) | -8 | 2 | 13* | -8 | 12 | 23* | 31*
Cc1cccc(NC2=C/C(=N/S(=O)(=O)c3cccs3)c3ccccc3C2=O)c1 | -6 | -3 | -2 | -3 | 0 | / | /
O=C(Nc1ccc(F)cc1)c1cc(-c2ccccn2)nc2c(Cl)cccc12 | -14 | 5 | 18* | -1 | 1 | 33* | 69*
CC(=O)OCC(=O)[C@@]1(O)[C@@H](C)CC2C3CCC4=CC(=O)C=C[C@]4(C)[C@@]3(F)[C@@H](O)C[C@@]21C (some centres undefined) | / | -10 | / | / | / | / | /
Cc1cccc(-c2nnc(NC(=O)c3ccc(N4C(=O)CCC4=O)cc3)s2)c1 | -25 | 8 | 17* | / | -11 | 4 | 12*
Cc1cccc2cc(COC(=O)c3ccccc3)c(=O)[nH]c12 | -13 | 18 | 23* | -1 | -4 | 22* | 38*
Cc1ccc(-n2c(Cc3cccs3)nnc2SCc2ccc([N+](=O)[O-])cc2)cc1 | / | -1 | / | / | / | / | /
Cc1cccc(C(=O)OCc2cc3ccccc3[nH]c2=O)c1 | -7 | 21 | 12* | -4 | 7 | 13* | 18*
COc1ccc(S[C@]2(C(=O)N(C)C)CC(=O)N(C(=O)C3CC3)[C@@H]2c2ccc(OC)cc2)cc1 | / | 2 | / | / | / | / | /
COC(=O)C1(C)CN(S(=O)(=O)c2ccc(C)cc2)c2cc(OC)ccc2C1=O (centres undefined) | -10 | -3 | 8.6* | -6 | -3 | 15* | 18*
CN1OC[C@@H]2CN[C@H](c3ccc(-c4ccc(C#N)cc4)cc3)C[C@@H]21 | -62 | -7 | 1 | 0 | / | / | /
O=C(Nc1ccc(F)cc1)OCc1cn(Cc2cc(F)cc(F)c2)nn1 | / | -4 | / | / | / | / | /
O=C(Nc1ccc2oc(-c3ccncc3)nc2c1)c1ccccc1F | -56 | 6 | 23* | -3 | 3 | 32* | 53*
CC(=O)Nc1ccc(Br)c2ccccc12 | -26 | -1 | 11* | -1 | 11 | 22* | 23*
SMILES | NR2E3 ag-1 | NR1D1 modulator | PG9 Ab binder | GalR3 antag | NR2E3 ag-2 | PG9 binder conf | PGV04 Ab binding | others
Cc1ccc(NC(=O)CNC(=O)c2sc3ccccc3c2Cl)nc1 | -4 | 14 | 15* | -4 | -5 | 13* | 28*
C#CCNC(=O)C[C@H]1C(=O)N(Cc2ccc(OC)cc2)C2=CCCCC[C@@]21C(=O)OC | / | -3 | / | / | / | / | /
C[C@]12CCC(=O)C=C1CCC1C2[C@@H](O)C[C@@]2(C)C1CC[C@]2(O)C(=O)CO (some centres undefined) | / | -7 | / | / | / | / | /
C[C@H]1OC(n2cc(F)c(=O)[nH]c2=O)[C@H](O)[C@@H]1O (some centres undefined) | / | -3 | / | / | / | / | /
CCc1nnc(NC(=O)Cc2ccc(OCc3c(C)noc3C)cc2)s1 | -33 | 10 | 19* | 2 | -1 | 19* | 42*
Cc1cc(-c2ccc(C)c(S(=O)(=O)NCCCN3CCN(c4ccccc4)CC3)c2)on1 | 46 | -4 | -1 | 4 | -2 | / | /
C=CCNC(=O)c1cc(-c2ccc(Br)cc2)on1 | -72 | 4 | 9.4* | 4 | 4 | 25* | 28*
Cc1ccc(-n2c(SCC(=O)Nc3ccc4c(c3)OCCO4)nnc2-c2cccnc2)cc1 | / | 9 | / | / | / | / | /
COc1ccc2ccc(OCC(=O)Nc3cc(C)on3)cc2c1 | -13 | 10 | 21* | 1 | 3 | 25* | 34*
CCCCCN1CCCCC(NC(=O)c2c(F)cccc2F)C1=O (centres undefined) | / | 7 | / | / | / | / | /
COc1ccc(OC)c(C(C(=O)NC2CCCCC2)N(C(=O)c2snc(C(N)=O)c2N)c2ccccc2OC)c1 (centres undefined) | -10 | 15 | 36* | -13 | 0 | 36* | 60*
Cc1ccc2nc(SCC(=O)NCC3CCCO3)c(C#N)cc2c1 (centres undefined) | -5 | -2 | 13* | 0 | -1 | 22* | 36*
COCCn1c(=NC(=O)c2sc3ccccc3c2Cl)sc2cc(S(N)(=O)=O)ccc21 | -18 | -5 | 18* | -2 | 8 | 24* | 35*
COc1ccc(C(=O)/C=C2/Sc3cc4c(cc3N2C)OCO4)cc1 | 12 | 1 | 40* | -5 | -31 | 56* | 49* | PG9 bind DR=>67;PGV04 binding DR=2.4*;PG126 binding DR=2.4*
COC(=O)CCC(=O)NC(=S)Nc1sc(C)c(C)c1C(N)=O | 2 | 12 | 36* | -2 | 13 | 33* | 42*
COc1cc(/C=N/NC(=O)c2cccc([N+](=O)[O-])c2)cc(OC)c1O | -1 | 3 | -4 | 2 | 0 | / | /

Bioassay records (PubChem)
